Measurements reported in ChEMBL document CHEMBL5620424, “Design, synthesis and evaluation of novel 2-phenyl-3-(1H-pyrazol-4-yl)pyridine positive allosteric modulators for the M4 mAChR” (Eur J Med Chem, 2023).

Legend:
[1] = target: T1, Muscarinic acetylcholine receptor M4 (Homo sapiens) (UniProt P08173); assay: […] human M4 mAChR expressed in Flp-In-CHO cells co-expressing CAMYEL biosensor assessed as change in baseline response at 10 uM incubated for 5 mins by BRET assay relative to control; type: cell-based
T1 sequence (whole entry): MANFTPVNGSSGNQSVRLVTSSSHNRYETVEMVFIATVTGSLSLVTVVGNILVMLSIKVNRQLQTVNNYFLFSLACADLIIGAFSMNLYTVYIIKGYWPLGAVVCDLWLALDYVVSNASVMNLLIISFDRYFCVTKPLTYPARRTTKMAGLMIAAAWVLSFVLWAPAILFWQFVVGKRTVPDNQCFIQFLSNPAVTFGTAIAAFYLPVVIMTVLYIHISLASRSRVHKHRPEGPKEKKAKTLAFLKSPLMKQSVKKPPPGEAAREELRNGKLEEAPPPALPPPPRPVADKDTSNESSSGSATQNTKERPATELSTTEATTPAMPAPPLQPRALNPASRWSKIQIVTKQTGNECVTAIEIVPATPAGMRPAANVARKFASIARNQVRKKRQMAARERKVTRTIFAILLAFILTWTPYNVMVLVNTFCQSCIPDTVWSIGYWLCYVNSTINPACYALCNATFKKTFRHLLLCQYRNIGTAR
Procedure, shortened: (§1)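 FlpInCHO cells stably expressing human M4 mAChR, transiently transfected with CAMYEL cAMP BRET biosensor (60 ng/well, PEI), assayed 48 h later in HBSS pH 7.4. Full ACh concentration-response curve alone or with modulator at 1 or 10 μM, co-added with coelenterazine h (5 μM), 5 min, 37 °C. Three-parameter logistic fit; ACh curve values subtracted from ACh+modulator values. Δbaseline and ΔEmax given as % of maximal ACh response without modulator. 4 experiments in duplicate, SEM pooled.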

[2] = target: T1, Muscarinic acetylcholine receptor M4 (Homo sapiens); assay: Positive allosteric modulation at human M4 mAChR expressed in Flp-In-CHO cells co-expressing CAMYEL biosensor assessed as change in ACh-mediated response incubated for 5 mins by BRET assay; type: cell-based; details: filed as positive allosteric modulator; procedure, shortened: as §1
[3] = target: T1, Muscarinic acetylcholine receptor M4 (Homo sapiens); assay: Positive allosteric modulation at human M4 mAChR expressed in Flp-In-CHO cells co-expressing CAMYEL biosensor assessed as change in maximum ACh-mediated response at 10 uM incubated for 5 mins by BRET assay relative to control; type: cell-based; procedure, shortened: as §1
[4] = target: T1, Muscarinic acetylcholine receptor M4 (Homo sapiens); assay: Displacement of 3[H]-NMS from human M4 mAChR expressed in Flp-In-CHO cells assessed as binding constant incubated for 6 hrs by microbeta2 plate reader assay; type: cell-based; details: filed as positive allosteric modulator
Procedure, shortened: (§2)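 Intact FlpInCHO-hM4 cells, 20,000/well grown overnight, in HBSS pH 7.4 with [3H]-NMS 0.5 nM, ACh (0.01 μM–10 mM) and modulator (0.1–10 μM), shaken 6 h at room temperature. Washed with ice-cold 0.9% NaCl, then scintillation counting. Nonspecific binding defined with 10 μM atropine. pKB and log α(ACh) from global fit to allosteric ternary complex model, with log α′(NMS) fixed at –3 under strong negative cooperativity. 4–5 experiments in duplicate.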

[5] = target: T1, Muscarinic acetylcholine receptor M4 (Homo sapiens); assay: Displacement of 3[H]-NMS from human M4 mAChR expressed in Flp-In-CHO cells assessed as binding co-operativity (log alpha) incubated for 6 hrs in presence of ACh by microbeta2 plate reader assay; type: cell-based; details: filed as positive allosteric modulator; procedure, shortened: as §2
[6] = target: T1, Muscarinic acetylcholine receptor M4 (Homo sapiens); assay: Positive allosteric modulation at human M4 mAChR expressed in Flp-In-CHO cells co-expressing CAMYEL biosensor assessed as efficacy of ACh-mediated cAMP signalling (log tau B) incubated for 5 mins by BRET assay; type: functional, cell-based; details: filed as positive allosteric modulator
Procedure, shortened: (§3)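 CAMYEL-transfected FlpInCHO-hM4 cells (48 h post-transfection) given ACh and modulator concentration ranges in full interaction design, 5 min at 37 °C; BRET read with coelenterazine h. Fit to complete operational model of allosterism and agonism with ACh KA and modulator KB fixed from binding assays. Gives log τB and log αβ. 4–5 experiments in duplicate.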

[7] = target: T1, Muscarinic acetylcholine receptor M4 (Homo sapiens); assay: Positive allosteric modulation at human M4 mAChR expressed in Flp-In-CHO cells co-expressing CAMYEL biosensor assessed as ACh-mediated cAMP signalling co-operativity (log alpha beta) incubated for 5 mins by BRET assay; type: functional, cell-based; details: filed as positive allosteric modulator; procedure, shortened: as §3
[8] = target: T1, Muscarinic acetylcholine receptor M4 (Homo sapiens); assay: Positive allosteric modulation at Rluc-tagged human M4 mAChR expressed in Flp-In-CHO cells co-expressing eYFP-tagged beta-arrestin 2 assessed as efficacy of ACh-mediated beta-arrestin 2 recruitment (log tau B) incubated for 5 mins by luminometry; type: cell-based; details: filed as positive allosteric modulator
Procedure, shortened: (§4)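 FlpInCHO cells co-transfected with human M4-Rluc8 (20 ng/well) and β-arrestin-2-eYFP (80 ng/well) using PEI, assayed after 48 h. Coelenterazine h (5 μM) preincubated 5 min, then ACh plus modulator ranges for 5 min at 37 °C; BRET at 475/535 nm. Fit to simplified operational model with slope 1 and KB fixed from binding. 4–5 experiments in duplicate.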

[9] = target: T1, Muscarinic acetylcholine receptor M4 (Homo sapiens); assay: Positive allosteric modulation at Rluc-tagged human M4 mAChR expressed in Flp-In-CHO cells co-expressing eYFP-tagged beta-arrestin 2 assessed as ACh-mediated beta-arrestin 2 recruitment co-operativity (log alpha beta) incubated for 5 mins by luminometry; type: cell-based; details: filed as positive allosteric modulator; procedure, shortened: as §4
[10] = filed as positive allosteric modulator

| SMILES | Activity [1] | deltapEC50 [2] | Emax [3] | Activity [1, 10] | Emax [3, 10] | pKb [4] | log(activity) [5] | log(activity) [6] | log(activity) [7] | log(activity) [8] | log(activity) [9] |
| --- | --- | --- | --- | --- | --- | --- | --- | --- | --- | --- | --- |
| Cc1ccc(-c2cn(CC3CCCC3)nn2)c(-c2ccc3c(c2)C(=O)N(C)C3)n1 | 20% | 1.07 | 11.8% | – | – | – | – | – | – | – | – |
| CN1Cc2ccc(-c3cnccc3-c3cnn(CC4CCCC4)c3)cc2C1=O | – | 0.17 | – | 47.2% | 56.8% | – | – | – | – | – | – |
| CN1Cc2ccc(-c3nccnc3-c3cnn(CC4CCCC4)c3)cc2C1=O | – | -0.34 | 35.1% | 48.5% | – | 4.55 | 1.41 | -0.74 | 1.81 | 0.07 | 0.94 |
| Cc1ccc(-c2cnn(CC3CCOCC3)c2)c(-c2ccc3c(c2)C(=O)N(C)C3)n1 | – | 1.16 | – | 86.7% | 47.1% | – | – | – | – | – | – |
| CCCN1Cc2ccc(-c3nc(C)ccc3-c3cnn(CC4CCCC4)c3)cc2C1=O | – | 2.11 | – | 83.3% | 50.5% | – | – | – | – | – | – |
| Cc1ccc(-c2cnn(CC3CCC3)c2)c(-c2ccc3c(c2)C(=O)N(C)C3)n1 | – | 1.05 | – | 124% | 74% | – | – | – | – | – | – |
| CNC(=O)c1cccc(-c2nc(C)ccc2-c2cnn(CC3CCCC3)c2)c1 | – | 1.99 | – | 78.2% | 61.3% | – | – | – | – | – | – |
| Cc1ccc(-c2cnn(CC(C)C)c2)c(-c2ccc3c(c2)C(=O)N(C)C3)n1 | – | 1.36 | – | 108% | 84.8% | – | – | – | – | – | – |
| Cc1ccc(-c2ccc3c(c2)C(=O)N(C)C3)c(-c2cnn(CC3CCOCC3)c2)n1 | 4.76% | 0.58 | 3.58% | – | – | – | – | – | – | – | – |
| Cc1ccc(-c2cnn(CC3CC3)c2)c(-c2ccc3c(c2)C(=O)N(C)C3)n1 | – | 1.64 | – | 102% | 69.6% | 5.84 | 1.95 | -0.54 | 2.22 | 0.64 | 1.29 |
| Cc1ccc(-c2cnn(CC3CCCC3)c2)c(-c2ccccc2)n1 | 32.1% | 1.15 | 21.8% | – | – | 4.68 | 1.98 | 0.04 | 2.46 | 0.87 | 1.87 |
| Cc1ccc(-c2cnn(CC3CCCC3)c2)c(-c2ccc(N)cc2)n1 | – | 1.31 | – | 88.1% | 80.6% | – | – | – | – | – | – |
| CN1Cc2ccc(-c3ccccc3-c3cnn(CC4CCCC4)c3)cc2C1=O | 6.49% | 0.63 | 25.6% | – | – | – | – | – | – | – | – |
| Cc1ccc(-c2cnn(CC3CCCC3)c2)c(-c2cccc(C(=O)N(C)C)c2)n1 | 33.2% | 0.25 | – | – | 97.7% | 4.49 | 1.47 | -0.58 | 2.03 | -0.83 | 1.06 |
| Cc1ccc(-c2cnn(CC3CCCCC3)c2)c(-c2ccc3c(c2)C(=O)N(C)C3)n1 | – | 0.73 | – | 106% | 63.9% | 6.11 | 1.92 | -0.88 | 2.01 | 0.56 | 1.1 |
| Cc1ccc(-c2cnn(Cc3ccccc3)c2)c(-c2ccc3c(c2)C(=O)N(C)C3)n1 | – | 1.87 | – | 77.1% | 63.8% | – | – | – | – | – | – |
| CN1Cc2ccc(-c3ncccc3-c3cnn(CC4CCCC4)c3)cc2C1=O | 13% | 0.88 | – | – | 41.6% | 5.33 | 2.18 | -0.81 | 2.47 | 0.51 | 2.09 |
| Cc1ccc(-c2cnn(C)c2)c(-c2ccc3c(c2)C(=O)N(C)C3)n1 | 13.7% | 0.57 | 27% | – | – | – | – | – | – | – | – |
| CC(=O)Nc1cccc(-c2nc(C)ccc2-c2cnn(CC3CCCC3)c2)c1 | – | 1.63 | – | 52.2% | 57.7% | – | – | – | – | – | – |
| Cc1ccc(-c2cnn(CC3CCCC3)c2)c(-c2ccc3c(c2)C(=O)NC3)n1 | – | 2.57 | – | 89.7% | 73.3% | – | – | – | – | – | – |
| CN1Cc2ccc(-c3ccncc3-c3cnn(CC4CCCC4)c3)cc2C1=O | – | 1.49 | – | 90.6% | 66.6% | – | – | – | – | – | – |
| Cc1ccc(-c2cnn(CC3CCN(C(=O)OC(C)(C)C)CC3)c2)c(-c2ccc3c(c2)C(=O)N(C)C3)n1 | 5.53% | 0.6 | – | – | 52.5% | – | – | – | – | – | – |
| Cc1ccc(-c2cnn(CC3CCCC3)c2)c(-c2ccc3c(c2)NC(=O)C3)n1 | 18.6% | 1.24 | 39% | – | – | – | – | – | – | – | – |
| Cc1ccc(-c2cnn(CC3CCCC3)c2)c(-c2cccc(C(N)=O)c2)n1 | – | 1.33 | – | 77.3% | 65.6% | – | – | – | – | – | – |
| Cc1ccc(-n2cc(CC3CCCC3)nn2)c(-c2ccc3c(c2)C(=O)N(C)C3)n1 | 24.5% | 1.06 | 13.9% | – | – | – | – | – | – | – | – |
| Cc1ccc(-c2cnn(CC3CCCC3)c2)c(-c2cccc(N)c2)n1 | – | 1.35 | – | 51.7% | 53.5% | – | – | – | – | – | – |
